In ChEMBL document CHEMBL1949660 (Bioorg Med Chem Lett, 2012):
Values belong to the compound of their own block, whether it stands above or below them. Active and inactive are the calls of the source.

What was measured:
Histamine H3 receptor [1] = target: Histamine H3 receptor (Rattus norvegicus, UniProt Q9QYN8); assay: Displacement of [3H]NAMH from rat histamine H3 receptor expressed in CHO cells; type: cell-based
How it was run: (§1)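 Radioligand displacement of [³H]NAMH from membranes isolated from CHO cells transfected with cloned human H₃ or rat H₃ receptors.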

Histamine H3 receptor [2] = target: T1, Histamine H3 receptor (Homo sapiens, UniProt Q9Y5N1); assay: Displacement of [3H]NAMH from human histamine H3 receptor expressed in CHO cells; type: cell-based; how it was run: as §1
T1 sequence (Q9Y5N1 whole entry): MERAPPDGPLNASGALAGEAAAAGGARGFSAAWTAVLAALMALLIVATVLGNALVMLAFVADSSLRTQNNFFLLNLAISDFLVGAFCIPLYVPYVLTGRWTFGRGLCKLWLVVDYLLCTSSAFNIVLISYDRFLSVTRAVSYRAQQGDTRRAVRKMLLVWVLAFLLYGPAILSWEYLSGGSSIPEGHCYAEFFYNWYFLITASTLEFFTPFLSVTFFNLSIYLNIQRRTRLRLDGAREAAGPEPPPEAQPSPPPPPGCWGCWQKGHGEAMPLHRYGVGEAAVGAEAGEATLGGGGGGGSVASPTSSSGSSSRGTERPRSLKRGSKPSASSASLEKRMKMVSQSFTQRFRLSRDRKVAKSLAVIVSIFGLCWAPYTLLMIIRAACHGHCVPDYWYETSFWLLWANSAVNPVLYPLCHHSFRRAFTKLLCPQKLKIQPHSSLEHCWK

[3] = Half life in monkey liver microsomes; type: ADME, Macaca mulatta, Microsome; conditions: rhesus monkey
Cytochrome P450 2C9 = Cytochrome P450 2C9 (Homo sapiens, UniProt P11712); assay: Inhibition of CYP2C9; type: ADME
Cytochrome P450 2C9, sequence (P11712 whole entry): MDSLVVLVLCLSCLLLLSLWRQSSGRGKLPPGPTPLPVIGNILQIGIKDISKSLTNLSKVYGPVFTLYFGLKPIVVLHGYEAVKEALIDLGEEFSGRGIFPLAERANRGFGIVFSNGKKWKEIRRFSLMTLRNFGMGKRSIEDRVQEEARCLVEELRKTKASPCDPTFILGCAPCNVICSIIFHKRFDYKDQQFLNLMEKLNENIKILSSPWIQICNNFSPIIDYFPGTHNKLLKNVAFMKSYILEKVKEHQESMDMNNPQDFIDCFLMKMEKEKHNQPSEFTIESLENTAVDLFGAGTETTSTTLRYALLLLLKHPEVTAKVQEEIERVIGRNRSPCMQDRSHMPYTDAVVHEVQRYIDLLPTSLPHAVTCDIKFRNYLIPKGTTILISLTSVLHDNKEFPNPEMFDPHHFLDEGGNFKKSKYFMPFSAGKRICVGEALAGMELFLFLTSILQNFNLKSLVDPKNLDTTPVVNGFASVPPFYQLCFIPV

[4] = target: Histamine H4 receptor (Homo sapiens) (UniProt Q9H3N8); assay: Inhibition of human histamine H4 receptor at 10 uM
[5] = Clearance in rat at 1 mg/kg, iv; type: ADME, organism-based; set-up: dose 1 mg/kg, route intravenous; conditions: in vivo
How it was run: (§2)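 Rat PK: iv dose with vehicle 3% DMSO, 30% solutol, 67% phosphate buffered saline. Oral 5 mg/kg dose with vehicle 50% Tween 80, 40% propylene carbonate, 10% propylene glycol.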

[6] = Half life in rat at 1 mg/kg, iv; type: ADME, organism-based; set-up: dose 1 mg/kg, route intravenous; conditions: in vivo; how it was run: as §2
Cytochrome P450 2D6 = Cytochrome P450 2D6 (Homo sapiens, UniProt P10635); assay: Inhibition of CYP2D6; type: ADME
Cytochrome P450 2D6, sequence (P10635 whole entry): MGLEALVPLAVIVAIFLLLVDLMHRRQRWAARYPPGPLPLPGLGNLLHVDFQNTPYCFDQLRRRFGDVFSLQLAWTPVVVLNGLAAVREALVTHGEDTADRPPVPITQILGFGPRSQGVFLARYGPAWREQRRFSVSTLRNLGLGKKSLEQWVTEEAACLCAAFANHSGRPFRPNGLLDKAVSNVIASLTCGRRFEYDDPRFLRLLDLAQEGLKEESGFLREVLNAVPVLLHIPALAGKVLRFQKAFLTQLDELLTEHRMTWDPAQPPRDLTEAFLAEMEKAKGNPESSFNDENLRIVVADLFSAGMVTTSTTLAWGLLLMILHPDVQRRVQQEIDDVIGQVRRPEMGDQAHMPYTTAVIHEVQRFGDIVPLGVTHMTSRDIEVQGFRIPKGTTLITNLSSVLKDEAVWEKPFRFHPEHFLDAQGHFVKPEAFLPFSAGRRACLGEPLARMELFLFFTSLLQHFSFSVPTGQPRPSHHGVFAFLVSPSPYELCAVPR

[7] = Cmax in rat at 5 mg/kg, po; type: ADME, organism-based; set-up: dose 5 mg/kg, route oral; conditions: in vivo
[8] = Drug uptake in rat brain at 5 mg/kg, po measured after 6 hrs; type: ADME, organism-based; set-up: dose 5 mg/kg, route oral; conditions: read-out: Drug uptake
How it was run: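 Rats given 5 mg/kg po in 50% Tween 80, 40% propylene carbonate, 10% propylene glycol. Brain concentration determined 6 h after dosing.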

[9] = Half life in rat liver microsomes; type: ADME, Microsome
[10] = Volume of distribution in rat at 1 mg/kg, iv; type: ADME, organism-based; set-up: dose 1 mg/kg, route intravenous; conditions: in vivo; how it was run: as §2
[11] = Half life in human liver microsomes; type: ADME, Microsome
[12] = Aqueous solubility of the compound at pH 7.4; type: physicochemical; conditions: aqueous medium
[13] = target: Histamine H2 receptor (Homo sapiens) (UniProt P25021); assay: Inhibition of human histamine H2 receptor at 10 uM
Histamine H2 receptor (Homo sapiens), sequence (P25021 whole entry): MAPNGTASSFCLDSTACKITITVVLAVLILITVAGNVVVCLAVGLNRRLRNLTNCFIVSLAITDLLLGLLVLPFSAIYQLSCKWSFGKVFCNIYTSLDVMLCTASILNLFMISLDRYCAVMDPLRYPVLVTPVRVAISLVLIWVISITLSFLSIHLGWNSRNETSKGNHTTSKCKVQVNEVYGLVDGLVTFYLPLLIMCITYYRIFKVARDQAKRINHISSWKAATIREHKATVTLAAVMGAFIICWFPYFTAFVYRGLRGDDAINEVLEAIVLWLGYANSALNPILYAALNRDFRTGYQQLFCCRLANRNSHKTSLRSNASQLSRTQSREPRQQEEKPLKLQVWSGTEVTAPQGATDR

[14] = Aqueous solubility of the compound at pH 2; type: physicochemical; conditions: aqueous medium
[15] = target: Histamine H1 receptor (Homo sapiens) (UniProt P35367); assay: Inhibition of human histamine H1 receptor at 10 uM
[16] = Ratio drug uptake in brain to plasma of rat at 10 mg/kg, ip measured after 6 hrs; type: ADME, organism-based; set-up: dose 10 mg/kg, route intraperitoneal; conditions: read-out: BPR
[17] = target: Voltage-gated inwardly rectifying potassium channel KCNH2 (Homo sapiens, UniProt Q12809); assay: Inhibition of human Erg by patch clamp assay
Voltage-gated inwardly rectifying potassium channel KCNH2, sequence (Q12809 whole entry): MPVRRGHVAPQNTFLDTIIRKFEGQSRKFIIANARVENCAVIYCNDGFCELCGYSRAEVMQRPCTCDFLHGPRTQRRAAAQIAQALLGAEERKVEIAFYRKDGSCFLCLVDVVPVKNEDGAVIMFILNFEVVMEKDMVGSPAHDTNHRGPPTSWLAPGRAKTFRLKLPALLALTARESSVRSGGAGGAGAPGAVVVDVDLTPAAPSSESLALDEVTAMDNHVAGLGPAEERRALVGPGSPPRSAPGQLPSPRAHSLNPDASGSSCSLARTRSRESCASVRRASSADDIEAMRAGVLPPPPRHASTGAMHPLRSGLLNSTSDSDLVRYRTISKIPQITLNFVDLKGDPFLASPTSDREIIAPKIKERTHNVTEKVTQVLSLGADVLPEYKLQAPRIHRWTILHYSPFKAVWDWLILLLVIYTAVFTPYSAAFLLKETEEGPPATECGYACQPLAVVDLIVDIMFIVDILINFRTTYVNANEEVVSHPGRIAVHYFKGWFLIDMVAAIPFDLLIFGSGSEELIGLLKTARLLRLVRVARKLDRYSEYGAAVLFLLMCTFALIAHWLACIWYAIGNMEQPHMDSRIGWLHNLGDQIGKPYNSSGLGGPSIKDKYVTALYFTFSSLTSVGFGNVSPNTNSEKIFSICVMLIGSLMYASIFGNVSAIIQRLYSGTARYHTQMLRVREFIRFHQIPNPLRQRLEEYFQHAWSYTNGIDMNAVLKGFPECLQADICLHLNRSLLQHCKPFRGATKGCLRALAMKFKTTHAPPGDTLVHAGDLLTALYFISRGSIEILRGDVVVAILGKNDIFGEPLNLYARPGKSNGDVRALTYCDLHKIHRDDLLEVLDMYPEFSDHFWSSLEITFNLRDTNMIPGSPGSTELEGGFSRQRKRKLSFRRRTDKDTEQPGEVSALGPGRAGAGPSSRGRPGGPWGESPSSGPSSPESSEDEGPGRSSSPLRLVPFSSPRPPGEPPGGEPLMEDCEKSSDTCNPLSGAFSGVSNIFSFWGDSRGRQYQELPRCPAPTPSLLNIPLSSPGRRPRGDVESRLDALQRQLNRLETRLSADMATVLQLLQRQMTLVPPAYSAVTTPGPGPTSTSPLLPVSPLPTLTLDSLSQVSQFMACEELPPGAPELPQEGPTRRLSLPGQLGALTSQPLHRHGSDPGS

[18] = Half life in dog liver microsomes; type: ADME, Canis lupus familiaris, Microsome
[19] = Oral bioavailability in rat at 5 mg/kg; type: ADME, organism-based; conditions: in vivo; how it was run: as §2
[20] = Apparent permeability across human Caco2 cells; type: ADME, cell-based; conditions: Caco-2
[21] = target: Sodium-dependent dopamine transporter (Homo sapiens) (UniProt Q01959); assay: Inhibition of DAT at 10 uM
Sodium-dependent dopamine transporter (Homo sapiens), sequence (Q01959 whole entry): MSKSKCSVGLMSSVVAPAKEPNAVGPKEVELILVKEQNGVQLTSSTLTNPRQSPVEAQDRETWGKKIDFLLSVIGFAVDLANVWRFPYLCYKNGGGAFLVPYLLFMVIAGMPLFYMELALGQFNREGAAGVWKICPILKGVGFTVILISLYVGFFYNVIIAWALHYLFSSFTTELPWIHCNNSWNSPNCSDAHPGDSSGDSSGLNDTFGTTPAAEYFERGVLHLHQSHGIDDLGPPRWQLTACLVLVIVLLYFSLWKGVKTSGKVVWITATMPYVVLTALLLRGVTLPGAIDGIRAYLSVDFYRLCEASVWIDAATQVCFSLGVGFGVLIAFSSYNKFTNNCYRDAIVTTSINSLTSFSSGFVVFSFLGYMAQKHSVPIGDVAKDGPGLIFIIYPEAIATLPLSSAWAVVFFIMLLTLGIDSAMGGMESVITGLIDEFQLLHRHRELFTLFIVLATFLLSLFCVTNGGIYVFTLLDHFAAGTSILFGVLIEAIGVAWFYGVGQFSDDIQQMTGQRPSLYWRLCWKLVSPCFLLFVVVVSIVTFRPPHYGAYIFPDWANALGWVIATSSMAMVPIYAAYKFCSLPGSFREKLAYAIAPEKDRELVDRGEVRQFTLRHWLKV

Histamine H3 receptor [22] = target: T1, Histamine H3 receptor; assay: Inverse agonist activity at human histamine H3 receptor assessed as inhibition of R-alpha-methylhistamine-induced [35S]GTPgammaS binding; type: functional
Cytochrome P450 2C19 = Cytochrome P450 2C19 (Homo sapiens, UniProt P33261); assay: Inhibition of CYP2C19; type: ADME
Cytochrome P450 2C19, sequence (P33261 whole entry): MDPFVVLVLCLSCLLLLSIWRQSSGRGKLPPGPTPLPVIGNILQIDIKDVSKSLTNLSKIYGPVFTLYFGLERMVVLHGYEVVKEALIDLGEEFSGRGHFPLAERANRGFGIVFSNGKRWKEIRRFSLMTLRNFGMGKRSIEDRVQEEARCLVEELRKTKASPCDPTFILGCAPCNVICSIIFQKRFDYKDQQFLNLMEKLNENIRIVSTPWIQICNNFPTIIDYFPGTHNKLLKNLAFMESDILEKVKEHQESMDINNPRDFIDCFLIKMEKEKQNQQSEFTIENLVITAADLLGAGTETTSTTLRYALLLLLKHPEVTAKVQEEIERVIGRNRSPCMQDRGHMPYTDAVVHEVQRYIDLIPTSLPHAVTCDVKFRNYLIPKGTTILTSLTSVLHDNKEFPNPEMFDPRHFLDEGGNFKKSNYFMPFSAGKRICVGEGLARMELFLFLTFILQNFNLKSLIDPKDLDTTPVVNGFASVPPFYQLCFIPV

Cytochrome P450 1A2 = target: T2, Cytochrome P450 1A2 (Homo sapiens, UniProt P05177); assay: Inhibition of CYP1A2; type: ADME
T2 sequence (P05177 whole entry): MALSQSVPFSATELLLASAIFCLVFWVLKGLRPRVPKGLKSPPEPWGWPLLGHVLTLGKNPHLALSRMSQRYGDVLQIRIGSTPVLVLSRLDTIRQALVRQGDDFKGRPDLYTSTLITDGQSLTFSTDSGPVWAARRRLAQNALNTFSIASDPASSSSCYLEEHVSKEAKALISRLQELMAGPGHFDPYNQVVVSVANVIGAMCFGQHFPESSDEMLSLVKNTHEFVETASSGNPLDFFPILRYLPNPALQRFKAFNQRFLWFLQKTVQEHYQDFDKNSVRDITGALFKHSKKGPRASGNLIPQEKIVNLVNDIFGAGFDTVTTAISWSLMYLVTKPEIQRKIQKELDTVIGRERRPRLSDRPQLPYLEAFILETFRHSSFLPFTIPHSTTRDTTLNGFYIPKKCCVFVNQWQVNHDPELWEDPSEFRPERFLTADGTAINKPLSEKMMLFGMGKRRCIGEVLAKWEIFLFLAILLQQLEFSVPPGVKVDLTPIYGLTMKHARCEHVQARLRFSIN

Cytochrome P450 3A4 = Cytochrome P450 3A4 (Homo sapiens, UniProt P08684); assay: Inhibition of CYP3A4; type: ADME
Cytochrome P450 3A4, sequence (P08684 whole entry): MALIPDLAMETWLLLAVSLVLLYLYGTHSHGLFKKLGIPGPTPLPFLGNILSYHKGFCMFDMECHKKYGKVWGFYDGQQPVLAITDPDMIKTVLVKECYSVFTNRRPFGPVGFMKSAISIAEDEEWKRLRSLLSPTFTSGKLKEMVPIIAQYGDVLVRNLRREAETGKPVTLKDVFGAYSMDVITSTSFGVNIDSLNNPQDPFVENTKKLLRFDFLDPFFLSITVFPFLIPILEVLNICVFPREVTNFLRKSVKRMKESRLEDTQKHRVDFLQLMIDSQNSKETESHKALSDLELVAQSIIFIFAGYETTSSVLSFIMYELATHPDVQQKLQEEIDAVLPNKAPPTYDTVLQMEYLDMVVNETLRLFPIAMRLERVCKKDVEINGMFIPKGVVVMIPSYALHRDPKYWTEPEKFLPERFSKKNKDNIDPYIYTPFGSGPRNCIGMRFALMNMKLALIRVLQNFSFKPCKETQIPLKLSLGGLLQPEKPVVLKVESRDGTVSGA

Rattus norvegicus [23] = assay: Effect on sleep-awake cycle in EEG/EMG rat model assessed as awake time at 10 mg/kg, ip after 4 hrs relative to control; type: functional; conditions: route intraperitoneal
How it was run: (§3)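 Rats surgically implanted for chronic EEG and EMG recording. Wake, slow-wave sleep and REM sleep scored by standard criteria. Doses spanned […]–30 mg/kg ip, given during the normal quiet (lights-on) period, with a vehicle group as control. Cumulative wake time taken as AUC over time after dosing. Statistics by ANOVA.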

Rattus norvegicus [24] = assay: Effect on sleep-awake cycle in EEG/EMG rat model assessed as sleep rebound at 0.1 to 30 mg/kg, ip; type: functional, organism-based; how it was run: as §3
Rattus norvegicus [25] = assay: Effect on sleep-awake cycle in EEG/EMG rat model assessed as wake promotion time at 0.3 mg/kg, ip after 4 hrs (reference value: 80 +/- 5 mins); type: functional; conditions: route intraperitoneal; how it was run: as §3
Rattus norvegicus [26] = assay: Effect on sleep-awake cycle in EEG/EMG rat model assessed as wake promotion time at 0.1 mg/kg, ip after 4 hrs (reference value: 80 +/- 5 mins); type: functional; conditions: route intraperitoneal; how it was run: as §3
[27] = Plasma protein binding in rat; type: ADME, cell-free; conditions: read-out: PPB
Rattus norvegicus [28] = assay: Effect on sleep-awake cycle in ip dosed EEG/EMG rat model assessed as wake promotion after 4 hrs; type: functional, organism-based; how it was run: as §3
Rattus norvegicus [29] = assay: Effect on sleep-awake cycle in EEG/EMG rat model assessed as wake promotion at 10 mg/kg, ip after 2 hrs; type: functional; conditions: route intraperitoneal; how it was run: as §3
Homo sapiens [30] = organism: Homo sapiens; assay: Selectivity for human histamine H3 receptor over human histamine H2 receptor
How it was run: (§4)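 The hH3 side comes from displacement of [³H]NAMH binding in membranes from CHO cells transfected with cloned human H3 receptor. Human H1, H2 and H4 receptors were tested in an outsourced receptor selectivity profiling screen (LeadProfiler/Spectrum). The value is the fold-selectivity of hH3 over each subtype.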

Rattus norvegicus [31] = assay: Effect on sleep-awake cycle in EEG/EMG rat model assessed as wake promotion time at 30 mg/kg, ip after 4 hrs relative to control; type: functional; conditions: route intraperitoneal; how it was run: as §3
Rattus norvegicus [32] = assay: Effect on sleep-awake cycle in EEG/EMG rat model assessed as awake time at 30 mg/kg, ip after 4 hrs relative to control; type: functional; conditions: route intraperitoneal; how it was run: as §3
Homo sapiens [33] = organism: Homo sapiens; assay: Selectivity for human histamine H3 receptor over human histamine H1 receptor; how it was run: as §4
Rattus norvegicus [34] = assay: Effect on sleep-awake cycle in EEG/EMG rat model assessed as wake promotion time at 10 mg/kg, ip after 4 hrs relative to control; type: functional; conditions: route intraperitoneal; how it was run: as §3
Rattus norvegicus [35] = assay: Effect on sleep-awake cycle in EEG/EMG rat model assessed as maximal cumulative wake surplus time at 30 mg/kg, ip after 7 hrs relative to control; type: functional; conditions: route intraperitoneal; how it was run: as §3
Homo sapiens [36] = organism: Homo sapiens; assay: Selectivity for human histamine H3 receptor over human histamine H4 receptor; how it was run: as §4
Rattus norvegicus [37] = assay: Effect on sleep-awake cycle in EEG/EMG rat model assessed as wake surplus at 30 mg/kg, ip up to 22 hrs; type: functional, organism-based; set-up: dose 30 mg/kg; how it was run: as §3
[38] = Plasma protein binding in dog; type: ADME, cell-free, Canis lupus familiaris; conditions: read-out: PPB
Rattus norvegicus [39] = assay: Effect on sleep-awake cycle in EEG/EMG rat model assessed as wake promotion at 0.1 to 1 mg/kg, ip after 4 hrs relative to control; type: functional; conditions: dose mg/kg 0.1-1; route intraperitoneal; how it was run: as §3
Rattus norvegicus [40] = assay: Inhibition of RAMH-induced dipsogenia in ip dosed rat; type: functional
[41] = Plasma protein binding in human; type: ADME, cell-free; conditions: read-out: PPB
Rattus norvegicus [42] = assay: Effect on sleep-awake cycle in EEG/EMG rat model assessed as wake promotion time at 1 mg/kg, ip after 4 hrs (reference value: 80 +/- 5 mins); type: functional; conditions: route intraperitoneal; how it was run: as §3

Histamine H3 receptor (Rattus norvegicus, UniProt Q9QYN8), sequence (Q9QYN8 whole entry): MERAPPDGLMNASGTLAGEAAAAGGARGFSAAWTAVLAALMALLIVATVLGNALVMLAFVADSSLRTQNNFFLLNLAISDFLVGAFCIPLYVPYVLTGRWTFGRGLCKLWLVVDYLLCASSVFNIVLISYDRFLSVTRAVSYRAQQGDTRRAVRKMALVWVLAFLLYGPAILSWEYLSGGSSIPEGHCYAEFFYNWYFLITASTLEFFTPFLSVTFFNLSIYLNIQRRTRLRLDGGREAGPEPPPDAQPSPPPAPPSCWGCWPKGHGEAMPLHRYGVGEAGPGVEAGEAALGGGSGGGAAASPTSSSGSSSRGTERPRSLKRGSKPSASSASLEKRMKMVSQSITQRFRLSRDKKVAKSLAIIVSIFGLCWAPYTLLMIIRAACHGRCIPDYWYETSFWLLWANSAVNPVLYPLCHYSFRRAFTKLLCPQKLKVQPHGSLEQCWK

Compound: O=c1ccc(-c2ccc(OC3CCN(C4CCC4)CC3)cc2)nn1-c1ccccn1
Ki (Histamine H3 receptor [1]): 15 nM | Ki (Histamine H3 receptor [2]): 9.8 nM

Compound: CC(C)N1CCC(Oc2ccc(-c3ccc(=O)[nH]n3)cn2)CC1
Ki (Histamine H3 receptor [1]): 101 nM | Ki (Histamine H3 receptor [2]): 15 nM

Compound: C[C@@H]1CC(=O)NN=C1c1ccc(OC2CCN(C3CCC3)CC2)cc1
Ki (Histamine H3 receptor [1]): 9.6 nM

Stronger by Ki (Histamine H3 receptor [1]), values ahead:

Ki (Histamine H3 receptor [1]): 6.7 nM | Ki (Histamine H3 receptor [2]): 3.7 nM
Compound: O=C1CCC(c2ccc(OC3CCN(C4CCC4)CC3)cc2)=NN1

half-life [3]: > 40 min | IC50 (Cytochrome P450 2C9): > 30000 nM | clearance [5]: 18 mL/min/kg | half-life [6]: 114 min | IC50 (Cytochrome P450 2D6): > 30000 nM | Cmax [7]: 270 ng/mL | concentration at 6 h [8]: 2100 nM | half-life [9]: > 40 min | Vd [10]: 3.1 L/kg | fraction unbound [27]: 0.5 | half-life [11]: > 40 min | Selectivity ratio (Homo sapiens [30]): > 1000 | Selectivity ratio (Homo sapiens [33]): > 1000 | Kp at 6 h [16]: 4 | Selectivity ratio (Homo sapiens [36]): > 1000 | fraction unbound [38]: 0.5 | half-life [18]: > 40 min | Ki (Histamine H3 receptor [1]): 4.4 nM | bioavailability [19]: 33% | Papp [20]: 27 ×10⁻⁶ cm/s | fraction unbound [41]: 0.5 | inhibition [21]: 8% | EC50 (Histamine H3 receptor [22]): 0.8 nM | Ki (Histamine H3 receptor [2]): 2.7 nM | IC50 (Cytochrome P450 2C19): > 30000 nM | IC50 (Cytochrome P450 1A2): > 30000 nM | IC50 (Cytochrome P450 3A4): > 30000 nM
Compound: CC1(C)CC(c2ccc(OC3CCN(C4CCC4)CC3)cc2)=NNC1=O
Activity (Rattus norvegicus [23]): 84% | Activity (Rattus norvegicus [24]): inactive | Time (Rattus norvegicus [25]): 122 min | Time (Rattus norvegicus [26]): 115 min | Activity (Rattus norvegicus [28]): Dose-dependent effect | Activity (Rattus norvegicus [29]): 90% | Activity (Rattus norvegicus [31]): 193% | Activity (Rattus norvegicus [32]): 98% | Activity (Rattus norvegicus [34]): 152% | Time (Rattus norvegicus [35]): 196 min | IC50 [17]: 21000 nM | Activity (Rattus norvegicus [37]): Active | Activity (Rattus norvegicus [39]): 45% | ED50 (Rattus norvegicus [40]): 0.14 mg/kg | inhibition (Rattus norvegicus [40]): Dose-dependent effect | Time (Rattus norvegicus [42]): 116 min

half-life [3]: > 40 min | IC50 (Cytochrome P450 2C9): > 30000 nM | inhibition [4]: < 10% | clearance [5]: 13 mL/min/kg | half-life [6]: 138 min | IC50 (Cytochrome P450 2D6): > 30000 nM | Cmax [7]: 441 ng/mL | concentration at 6 h [8]: 1400 nM | half-life [9]: > 40 min | Vd [10]: 2.5 L/kg | half-life [11]: > 40 min | solubility [12]: > 1000 µg/mL | inhibition [13]: < 10% | solubility [14]: > 1000 µg/mL | inhibition [15]: < 10% | Kp at 6 h [16]: 1.9 | half-life [18]: > 40 min | Ki (Histamine H3 receptor [1]): 2.2 nM | bioavailability [19]: 35% | Papp [20]: 16.5 ×10⁻⁶ cm/s | inhibition [21]: 63% | EC50 (Histamine H3 receptor [22]): 1.1 nM | Ki (Histamine H3 receptor [2]): 1.9 nM | IC50 (Cytochrome P450 2C19): > 30000 nM | IC50 (Cytochrome P450 1A2): > 30000 nM | IC50 (Cytochrome P450 3A4): > 30000 nM
Compound: O=c1ccc(-c2ccc(OC3CCN(C4CCC4)CC3)cc2)n[nH]1
IC50 [17]: 8000 nM
